Assay outcomes: PubChem BioAssay, several laboratories
A selection: hits, their analogues and other compounds. The true share with any hit is near 2.7%.
FLuc stim CS: affects firefly luciferase, flagging false hits in luciferase stimulation screens. activation factor at 10 µM. ATPlite luciferase biochemical, luminescence, 10 min; 0 = ATP-free wells, 1 = DMSO control. P08659. 200,000 tested, under 10 active;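 active means luciferase activation factor, scaled between plate controls, of at least 2 with compound at 10 µM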
Target sequence (P08659 whole entry, looked up): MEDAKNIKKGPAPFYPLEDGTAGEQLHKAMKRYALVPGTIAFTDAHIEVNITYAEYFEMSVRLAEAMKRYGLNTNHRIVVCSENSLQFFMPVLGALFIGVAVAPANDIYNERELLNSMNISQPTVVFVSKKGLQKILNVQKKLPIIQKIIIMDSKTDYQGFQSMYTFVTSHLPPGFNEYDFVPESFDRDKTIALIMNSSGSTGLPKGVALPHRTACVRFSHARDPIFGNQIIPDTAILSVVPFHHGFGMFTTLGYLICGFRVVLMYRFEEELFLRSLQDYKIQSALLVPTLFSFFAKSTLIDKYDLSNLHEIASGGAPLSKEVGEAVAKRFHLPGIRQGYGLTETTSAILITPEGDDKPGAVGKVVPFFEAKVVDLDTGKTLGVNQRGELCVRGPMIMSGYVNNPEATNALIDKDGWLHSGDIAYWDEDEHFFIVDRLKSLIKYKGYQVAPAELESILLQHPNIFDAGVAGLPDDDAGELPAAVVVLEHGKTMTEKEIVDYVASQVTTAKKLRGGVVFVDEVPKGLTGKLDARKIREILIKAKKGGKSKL
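Assay system – cell-free luciferase reagent · Medium – PBS-based ATP solution · Dosing – test compounds dosed from 2 mM stocks in 100% DMSO · Timing – 10 min, room temperature · Technique – light output (luminescence) · Measure – luminescence gain marking luciferase activators · Controls – No-ATP low control, compound-free enzyme-plus-ATP high control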
FLuc inhib CS: Photinus pyralis luciferase inhibition counter-screen; inhibition, % at 10 µM; actives 1.5% (n = 200,000); ATPLite firefly luciferase biochemical luminescence, 10 min;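 active means inhibition above about 50% when tested at 10 µM, limit read from the data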
Measles CPE: protection of cells from measles virus | Measles virus-infected cells, CPE protection, absorbance | protection (pct of control), % at 4 µM | actives 1.5% (n = 140,000) | AID 841; in the data active means protection mostly above about 24%, no sharp cut-off; inactive means mostly below about 26%
Redox H2O2 prof: compounds producing H2O2 with reducing agent – biochemical, NIH compound library profiling, artefact control for MLSCN library redox annotation, primary screen; DTT-dependent redox cycling H2O2, phenol red/HRP absorbance; 100% = 100 µM peroxide control, 0% = buffer; activation, % at 10 µM; actives 0.03% (n = 200,000);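 active means activation of at least 50% relative to the plate's high and low controls in the primary single-dose screen; inactive means activation below 50%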;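 further: compound incubated with DTT at 0.8 mM final as the reducing agent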
ABCG2 inh: human ABCG2 inhibition, ABCB1 as counter-screen; Q9UNQ0; IgMXP3 cells, JC-1 efflux, flow cytometry; inhibition, % at 6.6 µM; actives 0.1% (n = 190,000); AID 1325;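 active means inhibition above 80%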;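 further: 0% = DMSO and 100% = nicardipine control wells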
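test system = two drug-resistant human cell lines, ABCG2 and ABCB1 | amount = 3 million cells/mL final, two lines in 1:1 ratio | reagent = JC-1 transporter substrate | doses = one concentration, 6.6 µM final | incubation = 10 min at 25 °C | signal = flow cytometric JC-1 green MFI at 530 nm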
ABCB1 inh: blocks JC-1 efflux by human ABCB1 transporter. P08183. CCRF-Adr cells, flow cytometry. inhibition, % at 6.6 µM. actives 0.067% (n = 190,000); in the data active means inhibition above about 40%;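 further: 0% = vehicle and 100% = reference inhibitor; higher value means more JC-1 retained so stronger ABCB1 efflux block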
* = called active by the depositor; · = no result given.

SMILES	FLuc stim CS	FLuc inhib CS	Measles CPE	Redox H2O2 prof	ABCG2 inh	ABCB1 inh
Cc1ccc(C(=O)CSc2ncn[nH]2)cc1	1	1	15	0	0	0
O=C(CC(Nc1ccc(Cl)cc1)C(=O)O)c1ccccc1 (configuration not stated)	0.3	69*	16	1	15	1
COc1ccc(OCCC(=O)OCC(=O)Nc2cccc(Br)c2)cc1	1	-3	41*	0	1	0
CCOC(=O)c1cnc(N2CCN(C(=O)OCC)CC2)[nH]c1=O	1	-3	·	0	2	0
c1ccc(-c2noc(-c3ccco3)n2)nc1	0.8	23	22	3	17	2
O=C(Nc1ccccc1)c1ccc2ccccc2n1	0.5	52*	·	0	13	1
CCCOc1ccc(/C=N/Nc2ccccn2)cc1OC	0.4	58*	·	-1	0	0
O=c1cc(N2CCCCC2)c(-c2ccccc2)nn1Cc1ccc(Cl)cc1Cl	1.1	-7	43*	-7	1	0
Cc1cc(/C=C\c2ccccc2)nc2ccccc12	0.3	68*	·	0	6	1
CCOC(=O)C1=C(CC)OC(N)=C(C#N)C1c1cc(OC)ccc1OC (configuration not stated)	1.1	-8	16	-3	50	2
CC(C)CN(CC(C)C)c1nnc(N)s1	1	-3	28*	1	1	1
CC(C)N=C1NN=C(c2ccc(F)cc2)CS1	0.4	58*	·	0	3	0
CCOc1ccc(C(=O)Nc2ccc3c(c2)OCCO3)cc1[N+](=O)[O-]	0.9	9	·	-2	0	0
CCNC(=S)NNC(=O)c1ccc(OC)cc1	1.1	-6	·	0	15	1
Cc1c(C(=O)N2CCc3ccccc32)oc2ccccc12	0.3	73*	7	0	36	0
CC(=O)c1cccc(NC(=O)COC(=O)c2n[nH]c3ccccc23)c1	1	0	·	0	5	0
O=Nc1ccc(NOC(=O)c2ccccc2Br)cc1	0.2	77*	28*	1	-2	-1
C=C(C)c1cccc(C(C)(C)NC(=O)Nc2ccccc2OCC)c1	1.1	-8	32	1	4	0
O=C(/C=C/c1ccco1)Nc1ccccc1C(=O)O	0.2	80*	·	-1	9	0
CCCc1cc2c(OC(=O)CC)c(-c3ccc(C(=O)OCC)o3)c(=O)oc2cc1OC	0.9	7	3	0	5	1
O=C(Nc1nc2c(s1)CCCC2)c1ccc(Br)o1	0.3	68*	20	0	10	0
N/C(=N\OC(=O)CCCc1ccccc1)c1cccnc1	0.5	50*	8	0	5	0
O=C(COC(=O)c1cc2ccccc2cc1O)NC(=O)NCc1ccco1	1	-2	·	-2	2	0
CC(NC(N)=O)C(=O)OCC(=O)c1ccc(-c2ccccc2)cc1 (configuration not stated)	0.7	29	·	0	17	-2
O=C(COc1ccc2ccccc2c1)Nc1nc2ccccc2[nH]1	1	-4	3	0	7	1
SMILES	FLuc stim CS	FLuc inhib CS	Measles CPE	Redox H2O2 prof	ABCG2 inh	ABCB1 inh
COc1ccc(/C=C/C(=O)Nc2cc(C)nn2-c2nc3ccccc3[nH]2)cc1	0.3	67*	13	1	-1	0
O=C(/C=C/c1cccs1)c1ccc(N2CCOCC2)cc1	0	96*	·	-1	4	0
O=C1/C(=C/c2cccs2)Sc2ccccc21	0.3	68*	18	0	-2	0
CCOC(=O)Cn1c(-c2ccccc2)nc2ccccc2c1=O	1	-3	8	-9	13	1
CCCCN(C)C(=O)c1nc2ccccn2c1CN1CCSCC1	1.1	-6	·	0	0	0
Cn1c(=O)c2c(ncn2CCCNC2=CC(C)(C)CC(=O)C2)n(C)c1=O	1.1	-6	17*	-1	1	0
CC(C)(C)n1cnc2cc(NC(=O)c3cccs3)ccc21	0.3	71*	·	0	9	1
CCOc1ccccc1NC(=O)COC(=O)C(CC)c1ccccc1 (configuration not stated)	1	-4	·	0	10	1
O=C(Nc1nccs1)c1ccc(-c2ccc(Cl)cc2)o1	0.1	85*	·	-2	-2	-1
COc1cc(NC(=S)NCCC(c2ccccc2)c2ccccc2)c(OC)cc1Cl	1	-3	38*	1	15	1
Cc1ccc(C)c2nc(SCC(=O)N3CCCc4ccccc43)c(C#N)cc12	1	-2	13	-1	1	0
CC(/C=N/NC(=O)c1n[nH]c2c1CCC2)=C\c1ccccc1	0.5	53*	2	0	1	0
O=C1N=C(N2CCN(c3ccccc3)CC2)S/C1=C\c1ccco1	0.4	61*	·	0	6	1
O=C(Nc1ccccc1SCC1CSc2nc3ccccc3c(=O)n21)c1cccc(Cl)c1 (configuration not stated)	1.1	-8	36*	0	-2	-3
c1ccc2cc(OCc3nc4ccccc4[nH]3)ccc2c1	0.3	73*	14	1	18	3
CC1CCCCC1NC(=O)/C=C/c1nc2ccccc2s1 (configuration not stated)	0.8	20	·	0	9	1
CC(NS(C)(=O)=O)C(c1cccs1)N1CCN(C)CC1 (configuration not stated)	1	2	17	-1	11	0
COc1ccccc1N1CCN(Cc2cccs2)CC1	1	3	96*	0	0	0
O=c1[nH]c(SCc2cccc(Cl)c2)nc2ccccc12	1	-5	·	0	13	1
CCOC(=O)Cc1csc(NC(=S)NC(=O)c2ccc([N+](=O)[O-])cc2)n1	0.6	43	14	0	45	1
N/C(=N\OC(=O)c1cccc(Cl)c1)c1cccnc1	0.3	68*	5	0	4	0
O=C1C(c2ccncc2)=C(O)c2ccccc21	0.2	83*	12	2	7	1
CCN(CC)C(=O)COc1ccc(/C(C)=N/NC(=O)c2ccccc2O)cc1	0.4	63*	·	-2	1	1
COc1ccc(NC(=O)c2cc([N+](=O)[O-])ccc2O)cc1	0	96*	·	-1	8	0
CO[C@@H]1O[C@@H]2COC(c3ccccc3)O[C@@H]2[C@@H](OC)[C@@H]1O (some centres not stated)	1	-2	6	0	-7	2
Cc1cc(C)n(-c2nnc(NC34CC5CC(CC(C5)C3)C4)nn2)n1	0.3	66*	16	0	-4	-1
O=C1/C(=C/N(C(=O)c2ccco2)c2ccc(Cl)cc2)Sc2ccccc21	0.1	86*	14	0	-2	0
CCC1(C)Cc2ccccc2-c2[nH][nH]c(=O)c21 (configuration not stated)	1.1	-8	·	-2	0	0
